From ChEMBL document CHEMBL1764953, “Discovery of orally active carboxylic acid derivatives of 2-phenyl-5-trifluoromethyloxazole-4-carboxamide as potent diacylglycerol acyltransferase-1 inhibitors for the potential treatment of obesity and diabetes” (J Med Chem, 2011)
Activity calls are given as the source filed them. The rule behind the calls is not given here.

What was measured:
[1] = Half life in Beagle dog at 5 mg/kg, iv; assay type: ADME, organism-based, Canis lupus familiaris; design: dose 5 mg/kg, route intravenous; conditions: in vivo
Outline: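 Plasma levels by protein precipitation with acetonitrile and LC-MS/MS (linear range 5.0–5000 ng/mL); noncompartmental analysis; mean of n = 3.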

[2] = Cmax in diet-induced obese rat at 1 mg/kg, po administered once daily for 3 weeks; assay type: ADME, organism-based; design: dose 1 mg/kg, route oral; conditions: in vivo
[3] = Oral bioavailability in Beagle dog at 10 mg/kg; assay type: ADME, organism-based, Canis lupus familiaris; conditions: in vivo
Outline: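 Plasma extracted by acetonitrile precipitation and quantified by LC-MS/MS (5.0–5000 ng/mL); noncompartmental PK; bioavailability relative to 5 mg/kg iv; mean of n = 3.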

[4] = Clearance in Hanover Wistar rat at 5 mg/kg, iv; assay type: ADME, organism-based; design: dose 5 mg/kg, route intravenous; conditions: in vivo
Outline: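 Hanover Wistar rats (n = 3) cannulated in jugular and femoral veins, dosed iv 5 mg/kg via jugular vein as a solution in 2% DMA, 15% PEG400, 77% of 28% HPβCD in pH 7 PBS. Femoral-vein blood, EDTA plasma, acetonitrile precipitation, LC-MS/MS, noncompartmental analysis; mean of n = 3.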

Rattus norvegicus = experiment: Antidiabetic activity in diet-induced obese Sprague-Dawley rat assessed as decrease in glucose excursion at 1 mg/kg, po administered once daily for 3 weeks by OGTT; assay type: functional, organism-based; design: dose 1 mg/kg
Outline: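 Male Sprague-Dawley DIO rats (n = 10/group), 550–650 g, reverse light/dark cycle, high fat diet from 7 weeks of age; dosed po once daily in Klucel suspension.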

Q: With `O=C(Nc1ccc(C2CCN(C(=O)[C@H]3CC[C@H](C(=O)O)CC3)CC2)cc1)c1nc(-c2ccccc2)oc1C(F)(F)F` as the molecule, how does the half-life [1] read?
A: 5.3 h

Q: And the Cmax [2]?
A: 4.8 µM

Q: What about the bioavailability [3] of the same molecule?
A: 33%

Q: And the clearance [4]?
A: 0.38 mL/min/kg

Q: What about the Activity (Rattus norvegicus) of the same molecule?
A: Active
